Experiment [1] addresses T1, Carboxypeptidase D (Homo sapiens) (UniProt O75976).
T1 sequence (whole entry): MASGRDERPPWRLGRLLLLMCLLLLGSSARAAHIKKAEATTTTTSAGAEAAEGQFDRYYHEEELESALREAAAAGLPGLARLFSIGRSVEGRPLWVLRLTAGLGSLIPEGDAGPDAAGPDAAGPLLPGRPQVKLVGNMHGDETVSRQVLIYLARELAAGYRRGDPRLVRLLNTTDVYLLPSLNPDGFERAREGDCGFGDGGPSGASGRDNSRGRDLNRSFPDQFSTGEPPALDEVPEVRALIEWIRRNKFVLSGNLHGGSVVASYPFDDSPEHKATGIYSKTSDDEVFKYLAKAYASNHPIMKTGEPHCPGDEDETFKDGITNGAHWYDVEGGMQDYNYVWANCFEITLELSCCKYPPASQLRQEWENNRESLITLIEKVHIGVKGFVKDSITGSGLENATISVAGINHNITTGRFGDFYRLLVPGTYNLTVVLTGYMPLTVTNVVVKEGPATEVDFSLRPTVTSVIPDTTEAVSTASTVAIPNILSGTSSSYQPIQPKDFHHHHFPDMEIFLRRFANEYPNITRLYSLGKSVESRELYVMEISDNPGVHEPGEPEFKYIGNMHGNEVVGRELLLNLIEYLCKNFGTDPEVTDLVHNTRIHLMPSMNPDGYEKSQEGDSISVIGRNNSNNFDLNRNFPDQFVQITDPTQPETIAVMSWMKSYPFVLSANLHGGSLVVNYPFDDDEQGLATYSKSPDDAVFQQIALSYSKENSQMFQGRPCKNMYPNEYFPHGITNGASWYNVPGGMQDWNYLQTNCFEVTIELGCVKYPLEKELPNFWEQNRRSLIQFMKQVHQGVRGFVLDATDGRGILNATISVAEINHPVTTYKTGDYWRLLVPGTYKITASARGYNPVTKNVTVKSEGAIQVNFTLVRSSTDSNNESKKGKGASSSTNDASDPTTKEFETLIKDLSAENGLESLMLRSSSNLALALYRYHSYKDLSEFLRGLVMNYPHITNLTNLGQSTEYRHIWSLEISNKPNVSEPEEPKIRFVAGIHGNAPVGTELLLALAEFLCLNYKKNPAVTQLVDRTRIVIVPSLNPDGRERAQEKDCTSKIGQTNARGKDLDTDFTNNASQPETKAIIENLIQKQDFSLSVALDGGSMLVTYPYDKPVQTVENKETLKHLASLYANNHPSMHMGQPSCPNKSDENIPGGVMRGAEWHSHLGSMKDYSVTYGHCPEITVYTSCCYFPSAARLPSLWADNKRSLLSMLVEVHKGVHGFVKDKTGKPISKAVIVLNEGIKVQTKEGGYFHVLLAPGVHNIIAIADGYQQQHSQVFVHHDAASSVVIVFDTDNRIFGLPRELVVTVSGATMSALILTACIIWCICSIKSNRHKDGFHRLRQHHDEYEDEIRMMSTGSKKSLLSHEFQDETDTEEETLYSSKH
The experiment can be described thus: Inhibition of human CPD at 1 nM to 1 mM using AAFA as substrate preincubated for 45 mins to 2 hrs measured at 30 sec intervals for 15 mins by UV/vis-spectrophotometry. In a few lines: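 hCPD was used at 2.0x10-8 M with AAFA substrate at 1.0x10-4 M, monitored at 355 nm. Buffer was 20 mM Tris-HCl pH 7.5, 100 mM NaCl, 1% DMSO, 0.05% Brij-35. Preincubation was 45 min at 37 °C. Residual activity at a range of inhibitor concentrations was measured from initial rates (30 sec reads, 15 min), in triplicate. Kiapp came from the tight-binding fit.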

Another experiment concerns the target T2, Carboxypeptidase A2 (Homo sapiens, UniProt P48052).
T2 sequence (P48052 whole entry): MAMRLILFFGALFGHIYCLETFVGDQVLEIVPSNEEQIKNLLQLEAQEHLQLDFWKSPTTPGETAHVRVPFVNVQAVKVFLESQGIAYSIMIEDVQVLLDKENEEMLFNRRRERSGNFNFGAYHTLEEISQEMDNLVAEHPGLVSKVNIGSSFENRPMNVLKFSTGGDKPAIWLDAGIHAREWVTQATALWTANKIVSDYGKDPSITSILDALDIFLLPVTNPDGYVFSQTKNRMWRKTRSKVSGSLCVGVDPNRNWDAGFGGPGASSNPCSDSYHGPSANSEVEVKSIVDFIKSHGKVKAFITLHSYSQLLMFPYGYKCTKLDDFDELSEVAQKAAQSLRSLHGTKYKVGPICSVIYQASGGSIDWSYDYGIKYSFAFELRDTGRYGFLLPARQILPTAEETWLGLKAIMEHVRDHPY
Briefly: Inhibition of human CPA2 using AAFP as substrate preincubated for 45 mins to 2 hrs measured at 30 sec intervals for 15 mins by UV/vis-spectrophotometry. In a few lines: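 hCPA2 was used at 3.0x10-8 M with AAFP substrate at 1.0x10-4 M, read at 355 nm, in 20 mM Tris-HCl pH 7.5, 500 mM NaCl, 1% DMSO, 0.05% Brij-35. After a 45 min preincubation at 37 °C, initial rates were followed at 30 sec intervals for 15 min, in triplicate. Kiapp was fitted by the tight-binding equation.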

Another experiment has as its target Carboxypeptidase B (Homo sapiens, UniProt P15086). Briefly: Inhibition of human CPB1 using AAFA as substrate preincubated for 45 mins to 2 hrs measured at 30 sec intervals for 15 mins by UV/vis-spectrophotometry. In a few lines:
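hCPB1 was used at 6.0x10-9 M with 1.0x10-4 M AAFA, read at 355 nm. After 45 min preincubation with inhibitor at 37 °C, residual activity at varied inhibitor concentrations was followed for 15 min at 30 sec intervals, in triplicate. Kiapp was fitted with the tight-binding equation.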

A further experiment addresses T3, Carboxypeptidase A1 (Homo sapiens, UniProt P15085).
T3 sequence (P15085 whole entry): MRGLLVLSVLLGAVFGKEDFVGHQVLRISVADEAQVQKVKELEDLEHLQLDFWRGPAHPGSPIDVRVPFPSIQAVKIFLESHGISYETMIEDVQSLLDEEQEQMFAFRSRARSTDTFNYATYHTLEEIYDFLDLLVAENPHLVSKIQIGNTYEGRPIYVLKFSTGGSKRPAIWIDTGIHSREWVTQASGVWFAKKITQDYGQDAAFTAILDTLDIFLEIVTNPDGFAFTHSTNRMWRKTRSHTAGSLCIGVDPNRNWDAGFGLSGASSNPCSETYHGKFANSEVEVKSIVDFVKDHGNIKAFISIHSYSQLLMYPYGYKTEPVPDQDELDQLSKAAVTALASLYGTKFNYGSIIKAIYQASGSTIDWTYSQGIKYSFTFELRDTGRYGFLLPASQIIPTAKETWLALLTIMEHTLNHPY
Briefly: Inhibition of human CPA1 using AAFP as substrate preincubated for 45 mins to 2 hrs measured at 30 sec intervals for 15 mins by UV/vis-spectrophotometry. The method, boiled down:
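hCPA1 was used at 1.0x10-8 M with AAFP substrate at 1.0x10-4 M, read at 355 nm. Enzyme and inhibitor were preincubated 45 min at 37 °C before substrate was added. Initial velocities were read every 30 sec for 15 min, in triplicate. Apparent Ki came from a fit to the tight-binding equation.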

Another experiment deals with T4, Carboxypeptidase A4 (Homo sapiens, UniProt Q9UI42).
T4 sequence (Q9UI42 whole entry): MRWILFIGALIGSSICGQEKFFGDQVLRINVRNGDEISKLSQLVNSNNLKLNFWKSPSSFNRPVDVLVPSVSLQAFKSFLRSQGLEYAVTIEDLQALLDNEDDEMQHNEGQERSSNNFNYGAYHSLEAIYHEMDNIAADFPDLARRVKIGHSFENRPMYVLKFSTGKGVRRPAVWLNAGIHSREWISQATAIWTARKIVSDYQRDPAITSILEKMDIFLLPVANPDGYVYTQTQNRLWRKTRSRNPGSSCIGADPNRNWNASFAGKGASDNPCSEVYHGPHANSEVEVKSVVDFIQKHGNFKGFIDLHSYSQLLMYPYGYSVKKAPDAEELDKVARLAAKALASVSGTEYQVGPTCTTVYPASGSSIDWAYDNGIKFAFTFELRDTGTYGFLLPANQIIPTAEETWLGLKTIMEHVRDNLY
Briefly: Inhibition of human CPA4 using AAFP as substrate preincubated for 45 mins to 2 hrs measured at 30 sec intervals for 15 mins by UV/vis-spectrophotometry. In a few lines:
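Enzyme was hCPA4 at 4.3x10-8 M, with 1.0x10-4 M AAFP and detection at 355 nm. Inhibitor and enzyme were preincubated 45 min at 37 °C, then initial velocities were taken over 15 min (30 sec reads), in triplicate. Kiapp was obtained from the tight-binding fit.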

Active and inactive are the calls of the source. The calls are words filed in the database; no cut-off is given here.

Sequence of Carboxypeptidase B (P15086 whole entry): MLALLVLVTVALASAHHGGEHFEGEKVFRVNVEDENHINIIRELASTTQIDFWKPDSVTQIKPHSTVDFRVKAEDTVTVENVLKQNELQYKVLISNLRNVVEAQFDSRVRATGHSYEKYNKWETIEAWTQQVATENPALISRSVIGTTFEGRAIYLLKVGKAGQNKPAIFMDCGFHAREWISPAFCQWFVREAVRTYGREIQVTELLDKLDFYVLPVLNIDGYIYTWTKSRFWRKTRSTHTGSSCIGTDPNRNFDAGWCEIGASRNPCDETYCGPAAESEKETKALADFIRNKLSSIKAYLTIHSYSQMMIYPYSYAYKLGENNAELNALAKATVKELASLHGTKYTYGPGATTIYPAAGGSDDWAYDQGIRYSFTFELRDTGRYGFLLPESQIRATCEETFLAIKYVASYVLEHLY

Broadly, the Ki is the dissociation constant of the complex between target and ligand, obtained from inhibition or displacement. A low value points to tighter binding. For `CC(=O)N[C@@H](CC(C)C)C(=O)N[C@@H](Cc1ccccc1)P(=O)(O)C[C@@H](Cc1ccccc1)C(=O)O`, the inhibition entry in experiment [1] was “inactive”. Also, the Ki on Carboxypeptidase A2 was 1 nM; on Carboxypeptidase B, 0.12 nM; on Carboxypeptidase A1, 0.04 nM; on Carboxypeptidase A4, 0.39 nM.

For the origin of these results see ChEMBL document CHEMBL4411328, “Synthesis and Structural/Functional Characterization of Selective M14 Metallocarboxypeptidase Inhibitors Based on Phosphinic Pseudopeptide Scaffold: Implications on the Design of Specific Optical Probes” (J Med Chem, 2019).
